Only some compounds are listed: those with a hit (about 2.2% of all), similar ones and a draw of the others.
Wee1 stabilizer – human Wee1 degradation inhibition, primary screen. HeLa Luc-Wee1K328M stability, luciferase luminescence; 100% = proteasome inhibitor MG132 effect. reporter increase, % at 5 µM. actives 1.2% (n = 220,000). AID 1321;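 active = activation above the mean of all tested compounds plus 3 SD, set per screening run, cut at about 8.8% in these data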;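 note: cells exposed to compound for 20 h before luminescence read; 0% = DMSO alone and 100% = MG132 at 30 µM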
Target sequence (P30291 whole entry K328M): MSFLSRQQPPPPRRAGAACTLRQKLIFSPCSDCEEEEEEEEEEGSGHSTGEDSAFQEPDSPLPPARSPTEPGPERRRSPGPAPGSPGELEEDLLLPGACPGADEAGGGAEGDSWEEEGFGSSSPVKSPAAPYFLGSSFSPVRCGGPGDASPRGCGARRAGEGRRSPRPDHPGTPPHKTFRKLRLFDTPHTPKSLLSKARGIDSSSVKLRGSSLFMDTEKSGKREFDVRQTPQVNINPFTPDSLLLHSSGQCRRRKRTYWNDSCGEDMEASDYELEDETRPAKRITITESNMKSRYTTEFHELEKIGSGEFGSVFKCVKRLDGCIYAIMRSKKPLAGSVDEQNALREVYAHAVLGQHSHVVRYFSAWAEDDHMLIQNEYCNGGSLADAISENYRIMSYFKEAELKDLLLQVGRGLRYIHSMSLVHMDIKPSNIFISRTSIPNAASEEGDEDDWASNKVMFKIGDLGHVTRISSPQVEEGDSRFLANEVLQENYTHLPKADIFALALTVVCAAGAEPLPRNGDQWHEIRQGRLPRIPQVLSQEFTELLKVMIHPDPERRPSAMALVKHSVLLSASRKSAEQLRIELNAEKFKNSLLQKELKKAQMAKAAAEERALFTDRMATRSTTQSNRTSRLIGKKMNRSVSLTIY
Arbovirus inh – antivirals against arbovirus infection; arbovirus infection cell-based antiviral screen; inhibition, % at 10 µM; actives 0.37% (n = 200,000); AID 1251; in the data active = inhibition above about 30%
RBBP9 inh – inhibitors of human serine hydrolase RBBP9. O75884. inhibition, % at 7.94 µM. recombinant RBBP9, FP-Rh probe fluorescence polarization. AID 1515. actives 0.2% (n = 220,000);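 active = inhibition above the campaign mean of all tested compounds plus 3 SD, cut at about 14% in these data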;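 note: plate controls were DMSO wells with RBBP9 for no effect and wells lacking RBBP9 protein for full effect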
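Test system: recombinant human RBBP9. Quantity: 2.5 µM RBBP9 dispensing solution, before mixing. Detection: FP readout at 525/598 nm. Reagent: Serine-hydrolase probe FP-Rh, 375 nM pre-mixing. Measure: % inhibition. Control set: DMSO-treated enzyme wells and wells lacking RBBP9. Buffer or medium: Tris-NaCl-Pluronic buffer, pH 8.0. Times: preincubation 30 min plus labeling 45 min at 25 °C.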
p97 ATPase inh – blocks human p97 ATPase activity; P55072; recombinant p97 ATPase, Kinase-Glo ATP luminescence, 3 h; inhibition, % at 8 µM; actives 0.42% (n = 220,000); AID 1481; in the data active = inhibition above about 15%;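 note: 0% = DMSO vehicle and 100% = wells lacking enzyme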
Redox H2O2 prof – compounds producing H2O2 with reducing agent – biochemical, NIH compound library profiling, artefact control for MLSCN library redox annotation, primary screen; DTT-dependent redox cycling H2O2, phenol red/HRP absorbance; 100% = 100 µM peroxide control, 0% = buffer; actives 0.03% (n = 200,000); AID 878; activation, % at 10 µM;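 active = activation of at least 50% relative to the plate's high and low controls in the primary single-dose screen; inactive = activation below 50%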;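 note: compound incubated with DTT at 0.8 mM final as the reducing agent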
PKD1 kinase inh – inhibitors of human PKD1 kinase | Q15139 | inhibition, % (concentration not given with the values) | PKD1 kinase fluorescence polarization assay | actives 0.056% (n = 200,000); in the data active = inhibition above about 50%
Numbers without * were called inactive; nt = not tested or not shown.

SMILES | Wee1 stabilizer | Arbovirus inh | RBBP9 inh | p97 ATPase inh | Redox H2O2 prof | PKD1 kinase inh
CCc1ccc2c(c1)/C(=N/OC)C(=O)N2 | 0 | -7 | -7 | 3 | 0 | -7
O=C1CC(=O)N(Cc2ccco2)C(=S)N1 | -1 | 19 | -10 | 10 | 0 | 0
C/C(=N\NC(=O)COc1ccc([N+](=O)[O-])cc1)C(C)(C)C | -1 | 81* | -13 | -1 | -5 | -1
CSc1nc2ccc(NS(=O)(=O)c3ccc4c(c3)OCCO4)cc2s1 | -1 | 32* | 2 | 3 | 0 | 12
CCC(=O)O[C@]1(C(=O)CCl)[C@@H](C)C[C@H]2[C@@H]3CCC4=CC(=O)C=C[C@]4(C)[C@@]3(F)[C@@H](O)C[C@@]21C | 9.3* | 15 | -5 | 1 | 0 | -18
O=C1C=C(Nc2ccc(Cl)cc2Cl)CC(c2ccco2)C1 (stereo unspecified) | 9.7* | -7 | 1 | 1 | 1 | 12
Cc1[nH]n(-c2ccccc2)c(=O)c1C(c1ccc(O)c([N+](=O)[O-])c1)c1c(C)[nH]n(-c2ccccc2)c1=O | -3 | nt | 7 | 15* | -4 | -2
O=C(Nc1ccc(CN2CCCCC2)cc1)c1sc2ccccc2c1Cl | -3 | nt | -7 | 0 | nt | nt
CSc1nc2ccc(NS(=O)(=O)c3c(Cl)cccc3Cl)cc2s1 | -2 | 20 | -10 | -1 | -1 | -6
COc1cccc(NC(=O)c2cc([N+](=O)[O-])ccc2NCc2cccnc2)c1 | -2 | -11 | -6 | -1 | 0 | -1
C=CCNC(=O)c1c(Cl)cnn1-c1ccc(C)cc1 | 9.2* | 0 | 1 | -1 | -1 | 4
O=C(NC(=S)Nc1ccc(F)cc1)c1ccc2c(c1)OCCO2 | 9.5* | 0 | -4 | 1 | 0 | 7
O=C(CSc1nnc(-c2ccccc2)o1)NC1CCS(=O)(=O)C1 (stereo unspecified) | 0 | -5 | -5 | 1 | 0 | 4
C=CCNC(=O)COC(=O)c1ccc(Sc2nncn2C)c([N+](=O)[O-])c1 | 0 | 21 | -6 | 3 | 0 | -8
O=C(O)COn1c(-c2ccccc2)nc2ccc([N+](=O)[O-])cc21 | 11* | -2 | -7 | -6 | -1 | 1
COc1ccc(C(CC(=O)O)NC(=O)c2ccccc2[N+](=O)[O-])cc1 (stereo unspecified) | -1 | 6 | 1 | 4 | 0 | 6
CCN(CC)C(=O)C(=O)c1cccn1-c1c(Cl)cccc1C#N | 0 | 12 | -6 | -3 | -1 | 2
COCCn1nnnc1C(C(C)C)N1CCSCC1 (stereo unspecified) | -1 | -4 | -7 | -4 | 0 | -2
O=C1CC(=O)N(Cc2ccco2)C(=O)N1 | -1 | 34* | 1 | 8 | -3 | -6
Cc1cccc2c1-c1sc(C(=O)Nc3nccs3)cc1CO2 | 2 | 82* | -7 | -3 | -1 | -3
COC(=O)[C@@H](NC(=O)NCc1ccccc1Cl)C(C)C | 7 | -4 | 3 | -7 | 1 | -9
Cc1nnc(NC(=O)CCC(=O)NCc2ccco2)s1 | 10.0* | 4 | -9 | -1 | 0 | 6
Cc1cccc(C)c1NC(=O)C1c2cccc[n+]2CC(=O)N1Cc1cccs1 (stereo unspecified) | -2 | 3 | 6 | 7 | 0 | -2
O=C(CN1C(=O)COc2ccc(Cl)cc21)N1CCc2ccccc21 | 1 | -10 | -11 | -1 | 3 | -9
COc1nc(N2CCOCC2)nc(-n2cccc2)n1 | 9.2* | 2 | 0 | 7 | 0 | -4
SMILES | Wee1 stabilizer | Arbovirus inh | RBBP9 inh | p97 ATPase inh | Redox H2O2 prof | PKD1 kinase inh
CNC(=O)c1c(Cl)cnn1-c1ccc(C)cc1 | 6 | 0 | 4 | 6 | -1 | 5
CN(C)CCCN(C(=O)c1ccco1)c1nc2ccc(F)cc2s1 | 2 | 1 | -8 | -1 | 0 | -9
O=C1C=CC(=O)N1c1ccc(Sc2ccc([N+](=O)[O-])cc2)cc1 | 16* | nt | 2 | 8 | nt | nt
CN(C)/N=C/c1ccc(P(c2ccc(/C=N/N(C)C)o2)c2ccc(/C=N/N(C)C)o2)o1 | -3 | 31* | 2 | -6 | 0 | 3
COc1cc2c(cc1NC(=O)/C=C/c1ccc([N+](=O)[O-])cc1)oc1ccccc12 | 0 | 6 | -4 | 7 | 1 | -1
Cc1n[nH]c(C)c1S(=O)(=O)Nc1ccc2c(c1)OCCO2 | -4 | -1 | 0 | 2 | -3 | -4
CCN(CC)CCCN(Cc1cc2cc(OC)c(OC)cc2[nH]c1=O)C(=O)Nc1ccccc1 | 9.9* | -4 | -1 | 2 | 1 | 3
CCCCCCn1c(=O)c(Cc2ccccc2)c(O)c2ccccc21 | -1 | 10 | -9 | 3 | -1 | -5
Cc1ccc(C(=O)Nc2c(C)cc(-c3ccccc3)oc2=O)cc1 | -1 | -5 | 0 | 5 | -1 | -2
Cc1ccc(S(=O)(=O)Nc2ccc3c(c2)c2c(n3S(=O)(=O)c3ccc(C)cc3)CCCC2=O)cc1 | 4 | -4 | -5 | 1 | 0 | 0
CC(=O)c1ccc(NC(=O)c2noc3c2CCC3)cc1 | 10* | 3 | -9 | -4 | -1 | 5
Cc1ccccc1S(=O)(=O)Nc1ncnc2scc(-c3ccccc3)c12 | 7 | 58* | -2 | 2 | 0 | 4
COc1nc(N/N=C/c2cc3c(cc2Br)OCO3)nc(N2CCOCC2)n1 | -2 | -11 | 4 | 4 | -4 | -7
Cc1nnsc1C(=O)NNC(=O)Nc1ccccc1 | -3 | -3 | -2 | -2 | -1 | 10
COc1ccc(OC)c(NS(=O)(=O)c2ccc(Cl)s2)c1 | 0 | 0 | -2 | 3 | 2 | -15
CC(=O)Nc1nc(COc2ccc3ccccc3c2)cs1 | 7 | 26 | -7 | -2 | 0 | -3
CCOc1ccc(N2C(=O)CC(NCCc3ccc(S(N)(=O)=O)cc3)C2=O)cc1 (stereo unspecified) | -1 | 2 | -1 | 6 | 2 | -7
CCOc1ccc2cc(/C=C/C(=O)c3ccco3)c(Cl)nc2c1 | 0 | -8 | -16 | -1 | 0 | -4
COCCn1c(=O)[nH]c2cc(C(=O)NCCN3CCN(c4ccccc4)CC3)ccc2c1=O | 11* | -3 | -3 | 4 | -1 | -3
CCn1ccnc1CN1CCN(CCC(C)C)C(CCO)C1 (stereo unspecified) | -1 | 2 | -1 | 4 | -1 | 6
COc1cc2c(cc1NC(=O)COC(=O)/C=C/c1ccc([N+](=O)[O-])cc1)oc1ccccc12 | 2 | nt | 7 | 15* | nt | nt
COc1ccc(OC)c(NS(=O)(=O)c2ccc(Br)s2)c1 | 9.0* | -12 | -4 | 1 | -1 | -6
O=[N+]([O-])c1cccc(-c2noc(-c3ccco3)n2)c1 | 8.9* | nt | 1 | 1 | nt | nt

Screening results as filed in PubChem BioAssay.
